Values after ≈ are worked out from the molar mass of the structure shown.
Columns and labels:
Rattus norvegicus [1] = assay: Antiinflammatory activity in Wistar rat assessed as inhibition of carrageenan-induced paw edema measured after 1 hr at 6 mg/kg, po equimolar dose of indomethacin administered 1 hr before carrageenan challenge; assay type: functional
Outline: (§1)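 Wistar rats of either sex, 120–140 g, fasted 24 h, n = 6 per group. Compounds were suspended in 1.0% aqueous sodium CMC and dosed orally, equimolar to indomethacin 6 mg/kg, 1 h before subplantar carrageenan (1.0% w/v, 0.1 mL) into the right hind paw. Paw volume was read by plethysmometer before and after injection. Results are % inhibition versus vehicle control. ANOVA with Dunnett's test.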

Rattus norvegicus [2] = assay: Antiinflammatory activity in Wistar rat assessed as inhibition of carrageenan-induced paw edema measured after 3 hrs at 6 mg/kg, po equimolar dose of indomethacin administered 1 hr before carrageenan challenge; assay type: functional; outline: as §1
[3] = Induction of nitric oxide release at 0.1 mM in pH 7.4 phosphate buffer in presence of 5 mM L-cysteine by Griess method; settings: pH 7.4, 100 µM
Aorta = assay: Vasorelaxant activity in Wistar rat aorta assessed as inhibition of norepinephrine-induced contractions; assay type: functional, tissue-based
Outline: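 Endothelium-intact aortic rings were accepted only if relaxation was ≥70% of the NE-induced contraction. Rings were then contracted with NE or 30 mM KCl, and test compounds were added cumulatively once a stable plateau was reached. EC50 values were calculated from cumulative concentration-response curves.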

Rattus norvegicus [4] = assay: Antiinflammatory activity in Wistar rat assessed as inhibition of carrageenan-induced paw edema measured after 2 hrs at 6 mg/kg, po equimolar dose of indomethacin administered 1 hr before carrageenan challenge; assay type: functional; outline: as §1
Mus musculus = assay: Analgesic activity in Swiss albino mouse assessed as inhibition of acetic acid-induced writhing at 0.00001911 mol/kg, po administered 1 hr before acetic acid challenge measured after 25 mins; assay type: functional
Outline: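 Acetic acid writhing in mice. Compounds were suspended in 1.0% aqueous sodium CMC and given orally at equimolar doses equivalent to 6 mg/kg indomethacin (0.00001911 mol/kg). Writhes were counted over 25 min after treatment, n = 6, and reported as % inhibition versus vehicle control. One-way ANOVA with Dunnett's test.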

Rattus norvegicus [5] = assay: Antiinflammatory activity in Wistar rat assessed as inhibition of carrageenan-induced paw edema measured after 2 hrs at 6 mg/kg, po administered 1 hr before carrageenan challenge; assay type: functional; outline: as §1
Rattus norvegicus [6] = assay: Antiinflammatory activity in Wistar rat assessed as inhibition of carrageenan-induced paw edema measured after 3 hrs at 6 mg/kg, po administered 1 hr before carrageenan challenge; assay type: functional; outline: as §1
Rattus norvegicus [7] = assay: Antiinflammatory activity in Wistar rat assessed as inhibition of carrageenan-induced paw edema measured after 1 hr at 6 mg/kg, po administered 1 hr before carrageenan challenge; assay type: functional; outline: as §1
Rattus norvegicus [8] = assay: Gastrointestinal toxicity in Wistar rat assessed as gastric mucosal layer disruption at 40.71 mg/kg, po by histopathological study; assay type: organism-based, Gastric mucosa; design: dose 40.71 mg/kg, route oral; settings: in vivo
Rattus norvegicus [9] = assay: Gastrointestinal toxicity in Wistar rat assessed as gastric mucosal layer disruption at 38.27 mg/kg, po by histopathological study; assay type: organism-based, Gastric mucosa; design: dose 38.27 mg/kg, route oral; settings: in vivo
Rattus norvegicus [10] = assay: Gastrointestinal toxicity in Wistar rat assessed as ulcer incidence at 40.71 mg/kg, po; assay type: organism-based; design: dose 40.71 mg/kg, route oral; settings: in vivo
Rattus norvegicus [11] = assay: Gastrointestinal toxicity in Wistar rat assessed as ulcer incidence at 38.27 mg/kg, po; assay type: organism-based; design: dose 38.27 mg/kg, route oral; settings: in vivo
Rattus norvegicus [12] = assay: Gastrointestinal toxicity in Wistar rat assessed as gastric mucosal layer disruption at 34.84 mg/kg, po by histopathological study; assay type: organism-based, Gastric mucosa; design: dose 34.84 mg/kg, route oral; settings: in vivo
Rattus norvegicus [13] = assay: Gastrointestinal toxicity in Wistar rat assessed as ulcer incidence at 34.84 mg/kg, po; assay type: organism-based; design: dose 34.84 mg/kg, route oral; settings: in vivo
Rattus norvegicus [14] = assay: Gastrointestinal toxicity in Wistar rat assessed as ulcer index at 38.27 mg/kg, po; assay type: organism-based; design: dose 38.27 mg/kg, route oral; settings: in vivo
Rattus norvegicus [15] = assay: Gastrointestinal toxicity in Wistar rat assessed as ulcer index at 33.70 mg/kg, po; assay type: organism-based; design: dose 33.7 mg/kg, route oral; settings: in vivo, 33.7 mg/kg
Rattus norvegicus [16] = assay: Gastrointestinal toxicity in Wistar rat assessed as ulcer incidence at 33.70 mg/kg, po; assay type: organism-based; design: dose 33.7 mg/kg, route oral; settings: in vivo, 33.7 mg/kg
Rattus norvegicus [17] = assay: Gastrointestinal toxicity in Wistar rat assessed as ulcer index at 34.84 mg/kg, po; assay type: organism-based; design: dose 34.84 mg/kg, route oral; settings: in vivo
Rattus norvegicus [18] = assay: Gastrointestinal toxicity in Wistar rat assessed as gastric mucosal layer disruption at 33.70 mg/kg, po by histopathological study; assay type: organism-based, Gastric mucosa; design: dose 33.7 mg/kg, route oral; settings: in vivo, 33.7 mg/kg
Rattus norvegicus [19] = assay: Gastrointestinal toxicity in Wistar rat assessed as ulcer index at 40.71 mg/kg, po; assay type: organism-based; design: dose 40.71 mg/kg, route oral; settings: in vivo
Rattus norvegicus [20] = assay: Gastrointestinal toxicity in Wistar rat assessed as ulcer incidence at 24 mg/kg, po; assay type: organism-based; design: dose 24 mg/kg, route oral; settings: in vivo
Rattus norvegicus [21] = assay: Gastrointestinal toxicity in Wistar rat assessed as gastric mucosal layer disruption at 24 mg/kg, po by histopathological study; assay type: organism-based, Gastric mucosa; design: dose 24 mg/kg, route oral; settings: in vivo

Structure (SMILES)	inhibition in vivo (Rattus norvegicus [1])	inhibition in vivo (Rattus norvegicus [2])	Activity [3]	EC50 (Aorta)	inhibition in vivo (Rattus norvegicus [4])	inhibition (INH) (Mus musculus)	Activity (Rattus norvegicus [8])	Activity (Rattus norvegicus [9])	Activity (Rattus norvegicus [10])	Activity (Rattus norvegicus [11])	Activity (Rattus norvegicus [12])	Activity (Rattus norvegicus [13])	Activity (Rattus norvegicus [14])	Activity (Rattus norvegicus [15])	Activity (Rattus norvegicus [16])	Activity (Rattus norvegicus [17])	Activity (Rattus norvegicus [18])	Activity (Rattus norvegicus [19])	other results
O=C(CO[N+](=O)[O-])NNC(=O)c1ccc(-n2[nH]c(=O)cc2-c2ccc(Cl)cc2)cc1	5.88%	5.84%	0.66%	21.3 µg/mL (≈ 49.4 µM)	11.4%	10.78%													
CCOC(=O)c1c(-c2ccc([N+](=O)[O-])cc2)n(-c2ccc(C(=O)NNC(=O)CO[N+](=O)[O-])cc2)[nH]c1=O	27.8%	22.2%	0.49%	28.2 µg/mL (≈ 54.8 µM)	28.1%	45.9%													
COc1ccc2c(c1)c(CC(=O)O)c(C)n2C(=O)c1ccc(Cl)cc1 [INDOMETHACIN]						54.9%													inhibition in vivo at 6 mg/kg (Rattus norvegicus [5]): 58.3%; inhibition in vivo at 6 mg/kg (Rattus norvegicus [6]): 57.9%; inhibition in vivo at 6 mg/kg (Rattus norvegicus [7]): 52.7%
CCOC(=O)c1c(-c2ccccc2O)n(-c2ccc(C(=O)NNC(=O)CO[N+](=O)[O-])cc2)[nH]c1=O	27.8%	21.1%	0.27%	70.8 µg/mL (≈ 146 µM)	26.6%	10.78%													
CCOC(=O)c1c(-c2ccccc2)n(-c2ccc(C(=O)NNC(=O)CO[N+](=O)[O-])cc2)[nH]c1=O	54%	59.6%	0.46%	35.5 µg/mL (≈ 75.6 µM)	57.8%	56.86%	Non-toxic	Non-toxic	Non-toxic	Non-toxic	Non-toxic	Non-toxic	Non-toxic	Non-toxic	Non-toxic	Non-toxic	Non-toxic	Non-toxic	
O=C(CO[N+](=O)[O-])NNC(=O)c1ccc(-n2[nH]c(=O)cc2-c2ccc([N+](=O)[O-])cc2)cc1	23.6%	24%	0.39%	49.1 µg/mL (≈ 111 µM)	27.1%	45.09%	Non-toxic	Non-toxic	Non-toxic	Non-toxic	Non-toxic	Non-toxic	Non-toxic	Non-toxic	Non-toxic	Non-toxic	Non-toxic	Non-toxic	
O=C(CO[N+](=O)[O-])NNC(=O)c1ccc(-n2[nH]c(=O)cc2-c2ccccc2)cc1	19.8%	20.5%	0.51%	26.7 µg/mL (≈ 67.3 µM)	16.1%	53.92%													
CCOC(=O)c1c(-c2ccc(Cl)cc2)n(-c2ccc(C(=O)NNC(=O)CO[N+](=O)[O-])cc2)[nH]c1=O	3.2%	6.43%	0.37%	50.2 µg/mL (≈ 99.6 µM)	10.4%	6.86%													
COc1ccccc1-c1cc(=O)[nH]n1-c1ccc(C(=O)NNC(=O)CO[N+](=O)[O-])cc1		57.9%	0.32%	66.8 µg/mL (≈ 156 µM)	55.7%	51.96%	Non-toxic	Non-toxic	Non-toxic	Non-toxic	Non-toxic	Non-toxic	Non-toxic	Non-toxic	Non-toxic	Non-toxic	Non-toxic	Non-toxic	inhibition in vivo at 6 mg/kg (Rattus norvegicus [1]; dose 6 mg/kg): 55.1%
O=C(O)Cc1ccccc1Nc1c(Cl)cccc1Cl [DICLOFENAC]																			Activity (Rattus norvegicus [20]): Toxic; Activity (Rattus norvegicus [21]): Toxic
CCOC(=O)c1c(-c2ccccc2OC)n(-c2ccc(C(=O)NNC(=O)CO[N+](=O)[O-])cc2)[nH]c1=O	31%	25.1%	0.35%	63.1 µg/mL (≈ 126 µM)	30.7%	50.98%	Non-toxic	Non-toxic	Non-toxic	Non-toxic	Non-toxic	Non-toxic	Non-toxic	Non-toxic	Non-toxic	Non-toxic	Non-toxic	Non-toxic	
O=C(CO[N+](=O)[O-])NNC(=O)c1ccc(-n2[nH]c(=O)cc2-c2ccccc2O)cc1	23%	16.4%	0.69%	17.8 µg/mL (≈ 43.1 µM)	19.3%	16.66%													
